Compound activity (PubChem BioAssay)
CASP6 VEID inh: blocks human caspase-6 cleavage activity; P55212; 350,000 tested, 0.53% active; purified caspase-6, Z-VEID-R110 cleavage fluorescence; inhibition, % at 12.5 µM; AID 686996;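 active = mean inhibition across replicates at least about 35%, with every replicate also reaching that limit, limit read from the data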
ARNT-TACC3 inh: disruptors of human ARNT/TACC3 interaction; Q9Y6A5; AlphaScreen His-ARNT PAS-B/GST-TACC3 binding, luminescence; TACC3 fragment carries E629A point mutation; inhibition, % at 9.99 µM; 390,000 tested, 0.66% active; AID 623870;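 active = mean inhibition of replicates at least 50% and at least half of replicates each reaching 50%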
S100A4 MyoIIA: S100A4-myosin IIA interaction inhibition | inhibition, % at 10.7 µM | 360,000 tested, 0.14% active | AID 652163 | P26447 | S100A4/TAMRA-MyoIIA peptide fluorescence polarization;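 active = mean inhibition of at least 70% across replicates, with every replicate also reaching that level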
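System – human S100A4 monomer protein, biochemical binding assay · Buffer or medium – Calcium-containing HEPES buffer, pH 7.2 · Timing – 5 min between mix addition and reading · Also added – TAMRA-labelled myosin IIA heavy-chain peptide probe, 5 nM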
Ecoli rRNA inh: inhibits bacterial ribosomal RNA function over humanized ribosomes. E. coli WT GFP vs humanized-ribosome RFP mutants, fluorescence, 24 h; stronger effect = lower value; DMSO median 0, no signal -100. GFP signal change (wild-type ribosome), % (test concentration not listed). 350,000 tested, 1.6% active. AID 720706;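 active = significant combined selectivity score with lowered wild-type GFP, culture density cut under 30%, mutant RFP and density less affected; inactive = any of these conditions unmet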
PGC1a acetyl inh: modulators of PGC1a acetylation; U2OS PGC1a acetylation, AlphaScreen anti-acetyl-lysine; with virally co-expressed GCN5 acetyltransferase; inhibition, % at 15.6 µM; 350,000 tested, 0.17% active; AID 651687;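 active = every replicate shows inhibition of at least 40%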
ERAP1 HTS inh: blocks human ERAP1 aminopeptidase activity; Q9NZ08; recombinant ERAP1, Leu-AMC fluorescence, 60 min; inhibition, % at 10.7 µM; 340,000 tested, 0.15% active; AID 652197;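 active = mean replicate inhibition of at least 30%, or all replicates individually reaching that 30% level; inactive = mean below 30% and not every replicate reaching it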
Target sequence (Q9NZ08 whole entry, looked up): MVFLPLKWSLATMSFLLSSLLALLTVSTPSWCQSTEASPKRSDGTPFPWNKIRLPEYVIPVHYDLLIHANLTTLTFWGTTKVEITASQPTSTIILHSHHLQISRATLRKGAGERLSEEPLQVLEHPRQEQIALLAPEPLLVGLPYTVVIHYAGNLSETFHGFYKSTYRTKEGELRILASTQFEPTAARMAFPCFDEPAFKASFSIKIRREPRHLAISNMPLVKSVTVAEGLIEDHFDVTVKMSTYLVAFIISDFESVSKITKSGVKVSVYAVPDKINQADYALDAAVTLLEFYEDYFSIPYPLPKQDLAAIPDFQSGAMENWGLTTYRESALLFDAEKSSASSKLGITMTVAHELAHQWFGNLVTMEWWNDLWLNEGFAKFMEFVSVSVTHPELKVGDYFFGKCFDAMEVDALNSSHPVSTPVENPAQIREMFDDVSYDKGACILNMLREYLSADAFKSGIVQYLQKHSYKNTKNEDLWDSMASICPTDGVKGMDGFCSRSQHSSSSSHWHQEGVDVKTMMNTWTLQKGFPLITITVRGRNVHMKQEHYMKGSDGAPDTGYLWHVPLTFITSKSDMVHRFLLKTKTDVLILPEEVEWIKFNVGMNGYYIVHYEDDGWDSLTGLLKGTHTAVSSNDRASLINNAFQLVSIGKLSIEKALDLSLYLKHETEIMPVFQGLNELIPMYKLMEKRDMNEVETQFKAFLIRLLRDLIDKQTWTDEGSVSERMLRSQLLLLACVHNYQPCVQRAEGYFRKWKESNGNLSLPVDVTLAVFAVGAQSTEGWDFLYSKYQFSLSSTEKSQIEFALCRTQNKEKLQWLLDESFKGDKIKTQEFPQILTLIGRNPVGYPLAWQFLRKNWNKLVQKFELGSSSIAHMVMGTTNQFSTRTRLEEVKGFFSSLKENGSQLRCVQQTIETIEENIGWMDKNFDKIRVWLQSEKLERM
Large screens that a line does not name were inactive. Sampled rows, rich in hits. Any-hit rate of the full collection: about 2.4%.

O=C(C[C@H]1CC[C@H]2[C@@H](COC[C@H](O)CN2S(=O)(=O)c2ccc(F)cc2)O1)NCC1CCCCC1	none
O=c1c2c(-c3ccccc3)csc2nc2c3ccccc3c(NCCN3CCOCC3)nn12	ARNT-TACC3 inh 74 (no result: PGC1a acetyl inh)
C[C@H](CO)N1C[C@H](C)[C@@H](CN(C)C(=O)Nc2ccc(F)cc2)Oc2ccc(NC(=O)C3CC3)cc2C1=O	none
Oc1ccc(N=Nc2ccccc2)cc1	none
COc1ccccc1NS(=O)(=O)c1cc(C(=O)Nc2ccc(S(=O)(=O)Nc3onc(C)c3C)cc2)ccc1C	Ecoli rRNA inh -21
C/C=C/c1cccc(-c2nc(C(=O)NCc3ccncc3)cc3c2[C@H](CCO)N([S@@](=O)C(C)(C)C)C3)c1	ARNT-TACC3 inh 52.0
CN(C)S(=O)(=O)c1cccc(NC(=O)COc2ccc(C(=O)c3ccccc3)cc2)c1	none (no result: PGC1a acetyl inh)
O=C(NCC[C@@H]1CC[C@@H](NC(=O)C2CC2)[C@H](CO)O1)c1cc(Cl)cc(Cl)c1	none
CC(=O)N(C)C[C@@H]1[C@H](c2ccc(-c3cccnc3)cc2)[C@H](CO)N1C(=O)C1CC1	none (no result: ARNT-TACC3 inh, PGC1a acetyl inh)
COCC#Cc1cnc2c(c1)C(=O)N([C@H](C)CO)C[C@H](C)[C@@H](CN(C)C(=O)CCN1CCCCC1)O2	none
O=C(O)C1C2C=CC(C2)C1C(=O)Nc1ccccc1Br (stereo not drawn)	CASP6 VEID inh 48 (no result: PGC1a acetyl inh)
C[C@H]1CN([C@@H](C)CO)C(=O)c2cccc(NC(=O)C3CCCCC3)c2O[C@@H]1CN(C)Cc1ccc(Oc2ccccc2)cc1	none
O=C(COC(=O)c1ccccc1)NCC1COc2ccccc2O1 (stereo not drawn)	none (no result: ARNT-TACC3 inh, PGC1a acetyl inh)
CC(=O)Nc1cccc2c1Cc1ccccc1-2	none (no result: CASP6 VEID inh, S100A4 MyoIIA, Ecoli rRNA inh, ERAP1 HTS inh)
Cc1cccc(-c2ccc([C@H]3[C@H](CO)N4CCCCN(S(=O)(=O)c5ccccc5C)C[C@@H]34)cc2)c1	Ecoli rRNA inh -39
COc1ccc(N[C@@H]2CCN3C(=O)c4ccccc4[C@@H]3C[C@H]2O)cc1	none (no result: PGC1a acetyl inh)
Cc1noc(C)c1S(=O)(=O)N(C)C[C@H]1OCCCC[C@H](C)Oc2ccc(NC(=O)Cc3ccccc3)cc2C(=O)N([C@H](C)CO)C[C@H]1C	none
Clc1ccccc1CN1CCC(Cc2ccccc2)CC1	none
O=S(=O)(c1ccc(NC(=S)NN=Cc2ccccc2O)cc1)N1CCCCC1	ARNT-TACC3 inh 45.6
CCOC(=O)C(C)Sc1nc(-c2ccccn2)ncc1OC (stereo not drawn)	ARNT-TACC3 inh 59.9
COc1cc(C2c3sc(=O)[nH]c3SC3C4CCC(C4)C23)ccc1O (stereo not drawn)	Ecoli rRNA inh -32
O=C(COC(=O)C1CCN(C(=O)c2ccc(Cl)cc2)CC1)Nc1ccccc1F	Ecoli rRNA inh -17.1 (no result: PGC1a acetyl inh)
C[C@@H]1CN([C@@H](C)CO)C(=O)Cc2cc(NC(=O)Nc3cccc4ccccc34)ccc2O[C@@H]1CN(C)Cc1ccc(C(=O)O)cc1	ARNT-TACC3 inh active
C[C@H]1CCCCO[C@@H](CN(C)Cc2ccc3c(c2)OCO3)[C@@H](C)CN([C@@H](C)CO)C(=O)c2cc(NS(=O)(=O)c3ccc(Cl)cc3)ccc2O1	none
CCOC(=O)c1sc(-c2ccc(Cl)cc2Cl)nc1O	Ecoli rRNA inh -29.3 (no result: PGC1a acetyl inh)
CC=Cc1ccc2n(c1=O)C[C@H]1[C@H](CO)[C@@H](C(=O)N3CCc4ccccc4C3)[C@@H]2N1CC (mixture of isomers)	none (no result: CASP6 VEID inh, PGC1a acetyl inh, ERAP1 HTS inh)
COc1ccc2c(c1)CC(N1CCN(C)CC1)c1cc(OC)ccc1S2 (stereo not drawn)	none (no result: PGC1a acetyl inh, ERAP1 HTS inh)
CC(C)NC(=O)Nc1cccc2c1O[C@H](CN(C)Cc1ccc(Oc3ccccc3)cc1)[C@@H](C)CN([C@@H](C)CO)C2=O	ARNT-TACC3 inh active
COc1cc(/C=C(/C#N)C(=O)NCCCc2ccccc2)ccc1OCC(=O)O	ERAP1 HTS inh 35
CC(C)(C)S(=O)N1Cc2cc(C(=O)O)nc(-c3cccc(-c4cc5ccccc5o4)c3)c2[C@H]1CCO (stereo partly drawn)	CASP6 VEID inh 35.7 (no result: ARNT-TACC3 inh)
Clc1cnc(N/N=C/c2cccs2)c(Cl)c1	none (no result: CASP6 VEID inh, S100A4 MyoIIA, Ecoli rRNA inh, ERAP1 HTS inh)
C[C@H](CO)N1C[C@H](C)[C@@H](CN(C)CC2CCCCC2)Oc2ccc(NC(=O)Nc3cccc4ccccc34)cc2CC1=O	ARNT-TACC3 inh 47.3
O=C(Cc1ccccc1)N1CC[C@@H]2[C@H](CO)Nc3ccc(Br)cc3[C@@H]21	none
O=S(=O)(Nc1ccccc1)c1cccc2nsnc12	CASP6 VEID inh 35.6
CO[C@@H](CN(C)S(=O)(=O)c1ccc(C)cc1)[C@H](C)CN(C(=O)Nc1ccccc1F)[C@@H](C)CO	none
COc1cccc(-c2cnc3c(c2)C(=O)N([C@H](C)CO)C[C@@H](C)[C@H](CN(C)C(=O)CN(C)C)O3)c1	none (no result: ARNT-TACC3 inh)
Cc1noc(C)c1NC(=O)N1C[C@@H](O)COC[C@H]2O[C@@H](CC(=O)NCC3CCCCC3)CC[C@@H]21	none (no result: PGC1a acetyl inh)
Cc1ccc(S(=O)(=O)N(C)C[C@@H]2Oc3ccc(NS(=O)(=O)c4ccccc4)cc3C(=O)N([C@@H](C)CO)C[C@H]2C)cc1	none
